Measured values from different studies.
Target: Casein kinase I isoform epsilon (CSNK1E, Homo sapiens, UniProt P49674)

O=C(c1ccc(Nc2ncc(Cl)c(-c3ccc(Cl)s3)n2)cc1)N1CCC(N2CCCC2)CC1 — remaining binding (binding; competition with immobilised ligand; 1 µM): 100%
Cc1nc(N2CC[C@@H](O)C2)ncc1-c1cc(C(F)(F)F)cc2[nH]ncc12 — remaining binding (binding; competition with immobilised ligand; 1 µM): 79%
COc1cnc(Nc2cccc(S(N)(=O)=O)c2)nc1N1CCN(c2ccccc2)CC1 — remaining binding (binding; competition with immobilised ligand; 1 µM): 100%
COc1ncc2cc3ccccc3nc2c1C#N — remaining binding (cell-free assay; competition with immobilised ligand; 5 µM): 86%
O=C(NCC1CCOCC1)c1n[nH]cc1NC(=O)c1c(F)cccc1F — remaining binding (binding; competition with immobilised ligand; 1 µM): 81%
CN(c1ccnc(CNc2nc(Nc3ccc4c(c3)CC(=O)N4)ncc2C(F)(F)F)n1)S(C)(=O)=O — remaining binding (cell-free assay; competition with immobilised ligand; 1 µM): 100%
C[C@H]1CCN(c2nccc(-c3cnn4ncccc34)n2)C1 — remaining binding (binding; 1 µM): 49%
Cc1c(NC(=O)c2cc(C(N)=O)nc3cc(F)ccc23)c(C(F)(F)F)nn1Cc1ccc(C(C)(C)C)cc1 — remaining binding (cell-free assay; competition with immobilised ligand; 1 µM): 91%
COc1ccnn2ncc(-c3ccnc(N(C)C)n3)c12 — remaining binding (binding; 1 µM): 75%
FC(F)(F)Oc1cccc(-c2cnc3ccc(-c4ccncc4)nn23)c1 — remaining binding (cell-free assay; competition with immobilised ligand; 5 µM): 12%
CCN1CCN(Cc2ccc(C(=O)Nc3ccc(C)c(Oc4ccc5c(c4)CC(=O)N5)c3)cc2C(F)(F)F)CC1 — remaining binding (binding; competition with immobilised ligand; 1 µM): 100%
Cc1cnn2ncc(-c3ccnc(N(C)C)n3)c2c1 — remaining binding (binding; 1 µM): 60%
C=CC(=O)N1CCC(C(=O)NCC(=O)N2CCN(c3nc(-c4cnc(N)nc4C(F)F)nc(N4CCOCC4)n3)CC2)CC1 — remaining binding (binding; competition with immobilised ligand; 1 µM): 87%
O=C(NCCCN1CCOCC1)c1ccc(Nc2nccc(-c3cc4ccccc4s3)n2)cc1 — remaining binding (binding; competition with immobilised ligand; 1 µM): 100%
CC1CCCN1c1nccc(-c2cnn3ncccc23)n1 (stereo not shown) — remaining binding (binding; 1 µM): 100%
Cc1cnc(Nc2ccc(C(=O)N3CCC(N4CCCC4)CC3)cc2)nc1-c1cc2ccccc2s1 — remaining binding (binding; competition with immobilised ligand; 1 µM): 100%
C[C@@H]1CN(c2cc(-c3n[nH]c4ccc(OC5(C)CC5)cc34)ncn2)C[C@H](C)O1 — remaining binding (cell-free assay; competition with immobilised ligand; 0.1 µM): 100%
C[C@@H](c1ccc(-n2cnc3c(N)ncnc32)cc1)N1CCc2nn(C)c(Cc3ccccc3)c2C1=O — remaining binding (binding; competition with immobilised ligand; 0.1 µM): 83%
CC(=O)N1CCC(c2ccc(C(=O)NC3=NCCN3)cc2C(F)(F)F)CC1 — remaining binding (cell-free assay; competition with immobilised ligand; 1 µM): 100%
N[C@@H]1CCN(c2nccc(-c3cnn4ncccc34)n2)C1 — remaining binding (binding; 1 µM): 31%
CC(=O)N1CCC(c2ccc(C(=O)NC(=N)N)cc2C(F)(F)F)CC1 — remaining binding (cell-free assay; competition with immobilised ligand; 1 µM): 100%
CN(CCCC(F)(F)F)c1nccc(-c2cnn3ncccc23)n1 — remaining binding (binding; 1 µM): 100%
